ChEMBL document CHEMBL4402580, “Structure-Activity Relationship Studies of Tetrahydroquinolone Free Fatty Acid Receptor 3 Modulators” (J Med Chem, 2020)
Each block holds one compound with its values, some of them ahead of it. Active and inactive are the calls of the source. No cut-off for these calls is given here.

Experiments:
[1] = target: T1, Free fatty acid receptor 3 (Homo sapiens) (UniProt O14843); experiment: (§1) Positive allosteric modulation at human FFA3 receptor stably expressed in Flp-In T-Rex HEK293 cells cotransfected with eYFP assessed as inhibition of forskolin-induced cAMP production measured after 1 hr in presence of 1 uM propionate by fluorescence plate reader assay; type: functional, cell-based
T1 sequence (whole entry): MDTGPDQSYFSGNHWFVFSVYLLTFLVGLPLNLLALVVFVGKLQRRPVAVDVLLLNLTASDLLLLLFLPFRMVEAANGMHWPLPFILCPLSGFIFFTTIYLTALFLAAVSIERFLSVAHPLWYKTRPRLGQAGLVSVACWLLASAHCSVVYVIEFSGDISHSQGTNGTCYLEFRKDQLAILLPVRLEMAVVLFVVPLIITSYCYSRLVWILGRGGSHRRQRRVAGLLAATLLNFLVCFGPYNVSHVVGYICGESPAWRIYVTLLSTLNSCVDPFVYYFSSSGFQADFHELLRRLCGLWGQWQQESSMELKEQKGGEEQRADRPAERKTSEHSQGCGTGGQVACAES

[2] = target: T1, Free fatty acid receptor 3 (Homo sapiens)
[3] = target: T2, Free fatty acid receptor 3 (Homo sapiens, UniProt O14843)
T2 sequence (O14843 whole entry): T1 sequence (whole entry)

[4] = target: T2, Free fatty acid receptor 3; experiment: Agonist activity at human FFA3 receptor stably expressed in Flp-In T-Rex HEK293 cell membrane assessed as stimulation of [35S]-GTPgammaS binding measured after 1 hr in presence of GDP by liquid scintillation spectrometry
[5] = target: T3, Free fatty acid receptor 3 (Mus musculus) (UniProt Q3UFD7); experiment: Agonist activity at FFA3 in C57/BL6 mouse DRG neurons assessed as increase in intracellular calcium level at 5 uM by Fura-8/AM staining based inverted fluorescence microscopy; type: functional, cell-based
T3 sequence (whole entry): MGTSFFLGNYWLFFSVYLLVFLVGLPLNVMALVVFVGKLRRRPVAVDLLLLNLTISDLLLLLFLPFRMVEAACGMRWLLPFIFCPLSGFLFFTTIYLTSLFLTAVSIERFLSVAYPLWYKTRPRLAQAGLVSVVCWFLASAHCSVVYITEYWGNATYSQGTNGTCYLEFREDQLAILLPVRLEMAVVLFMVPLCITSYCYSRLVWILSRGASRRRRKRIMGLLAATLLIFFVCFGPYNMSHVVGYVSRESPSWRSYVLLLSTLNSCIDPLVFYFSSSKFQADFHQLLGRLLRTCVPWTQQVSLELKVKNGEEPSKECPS
Procedure, shortened: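 Mouse colonic-innervating DRGs (T9–L2), wild-type C57/BL6 and FFA3 knockout, digested with papain/L-cysteine then collagenase/dispase, triturated, cultured overnight on matrigel. Cells loaded with Fura 8-AM (3 μM, 20 min, 37 °C), perfused with HEPES buffer pH 7.4, ligand applied 3 min, then ionomycin 5 μM as positive control. Read-out: relative fluorescence by real-time imaging; N = 3 mice per genotype.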

[6] = Chemical stability of compound in DMSO assessed as compound degradation at 25 degree C measured after 30 days by NMR analysis; type: physicochemical; settings: 720 h
[7] = target: G-protein coupled receptor 84 (Homo sapiens) (UniProt Q9NQS5); experiment: Agonist activity at human C-terminal Gia tagged GPR84 receptor stably expressed in Flp-In T-Rex 293 cells assessed as inhibition of forskolin-induced cAMP production at 10 uM after 45 mins by HTR-FRET assay; type: functional, cell-based
Chain of G-protein coupled receptor 84 (Homo sapiens) (Q9NQS5 whole entry): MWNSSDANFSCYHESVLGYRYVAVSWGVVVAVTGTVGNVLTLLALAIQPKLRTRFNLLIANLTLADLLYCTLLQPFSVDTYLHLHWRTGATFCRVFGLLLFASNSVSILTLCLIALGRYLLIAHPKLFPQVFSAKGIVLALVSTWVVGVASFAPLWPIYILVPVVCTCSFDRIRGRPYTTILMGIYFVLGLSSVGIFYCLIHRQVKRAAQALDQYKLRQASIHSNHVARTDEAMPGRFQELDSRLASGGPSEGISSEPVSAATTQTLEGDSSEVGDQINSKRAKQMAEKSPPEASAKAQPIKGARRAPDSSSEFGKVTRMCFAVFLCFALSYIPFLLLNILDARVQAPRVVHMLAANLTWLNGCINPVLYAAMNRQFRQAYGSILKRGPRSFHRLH

DRG neuron = experiment: Effect on intracellular calcium level in FFA3 knock out C57/BL6 mouse DRG neurons at 5 uM by Fura-8/AM staining based inverted fluorescence microscopy; type: functional, cell-based
Procedure, shortened: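 DRGs from T9–L2 spinal cord of FFA3 knock-out and wild-type C57/BL6 mice; papain/L-cysteine then collagenase/dispase digestion (20 min each, 37 °C), trituration, matrigel coverslips, overnight culture in DMEM/10% FCS. Fura 8-AM (3 μM) loading 20 min, 37 °C; perfusion with HEPES buffer pH 7.4 at room temperature; ligand applied 3 min, then ionomycin 5 μM. Relative fluorescence; N = 3 mice.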

[8] = Chemical stability of compound in DMSO at 4 degree C measured after 30 days by NMR analysis; type: physicochemical; settings: read-out: Stability
[9] = target: T4, Free fatty acid receptor 4 (Homo sapiens) (UniProt Q5NUL3); experiment: Agonist activity at human C-terminal eYFP tagged FFA4 receptor stably expressed in HEK293T cells cotransfected with nano-luciferase assessed as recruitment of beta-arrestin2 at 10 uM followed by TUG-891 addition prior to compound treatment by BRET assay; type: cell-based
T4 sequence (whole entry): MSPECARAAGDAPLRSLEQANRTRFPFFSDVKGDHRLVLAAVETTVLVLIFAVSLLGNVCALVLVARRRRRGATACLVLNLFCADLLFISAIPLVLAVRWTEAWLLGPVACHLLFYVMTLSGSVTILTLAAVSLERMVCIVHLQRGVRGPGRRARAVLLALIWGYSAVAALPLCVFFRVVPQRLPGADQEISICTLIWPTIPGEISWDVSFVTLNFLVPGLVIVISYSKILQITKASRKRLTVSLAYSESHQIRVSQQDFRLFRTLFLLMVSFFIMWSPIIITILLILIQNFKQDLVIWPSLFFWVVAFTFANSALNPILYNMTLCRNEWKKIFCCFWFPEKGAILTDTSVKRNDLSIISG

[10] = target: T5, Free fatty acid receptor 2 (Homo sapiens) (UniProt O15552); experiment: Agonist activity at human C-terminal eYFP tagged FFA2 receptor stably expressed in Flp-In T-Rex 293 cells assessed as inhibition of forskolin-induced cAMP production at 10 uM after 30 mins by HTR-FRET assay; type: functional, cell-based
T5 sequence (whole entry): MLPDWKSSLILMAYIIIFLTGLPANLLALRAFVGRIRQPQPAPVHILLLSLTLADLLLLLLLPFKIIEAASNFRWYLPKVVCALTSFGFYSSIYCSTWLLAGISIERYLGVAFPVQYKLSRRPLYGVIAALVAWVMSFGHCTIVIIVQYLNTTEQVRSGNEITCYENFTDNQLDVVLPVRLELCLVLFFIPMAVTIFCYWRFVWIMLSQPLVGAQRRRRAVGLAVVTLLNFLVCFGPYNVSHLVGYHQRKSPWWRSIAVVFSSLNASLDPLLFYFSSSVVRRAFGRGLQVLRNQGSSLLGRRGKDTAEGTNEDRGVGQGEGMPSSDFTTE

[11] = Chemical stability of compound in DMSO at 4 degree C measured after 7 days by NMR analysis; type: physicochemical; settings: read-out: Stability
[12] = target: Free fatty acid receptor 1 (Homo sapiens) (UniProt O14842); experiment: Agonist activity at human C-terminal eYFP tagged FFA1 receptor stably expressed in HEK293T cells cotransfected with nano-luciferase assessed as recruitment of beta-arrestin2 at 10 uM followed by TUG-770 addition prior to compound treatment by BRET assay; type: cell-based
Chain of Free fatty acid receptor 1 (Homo sapiens) (O14842 whole entry): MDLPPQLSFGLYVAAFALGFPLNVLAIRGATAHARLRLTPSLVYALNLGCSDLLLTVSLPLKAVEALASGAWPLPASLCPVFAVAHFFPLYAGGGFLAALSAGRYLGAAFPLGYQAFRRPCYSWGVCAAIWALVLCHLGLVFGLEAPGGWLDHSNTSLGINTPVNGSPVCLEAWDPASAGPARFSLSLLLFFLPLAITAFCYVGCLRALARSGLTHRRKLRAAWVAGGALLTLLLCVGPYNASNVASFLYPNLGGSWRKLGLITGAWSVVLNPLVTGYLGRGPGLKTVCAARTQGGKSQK

[13] = Chemical stability of compound in DMSO at 25 degree C measured after 7 days by NMR analysis; type: physicochemical; settings: read-out: Stability
[14] = target: Voltage-dependent L-type calcium channel subunit alpha-1C (Homo sapiens, UniProt Q13936); experiment: Displacement of [3H]-PN200-110 from recombinant full length human L-type calcium channel expressed in HEK293 cells at 10 uM incubated for 120 mins by radiometric scintillation counting method; type: cell-based; settings: hek293, 2 h
Chain of Voltage-dependent L-type calcium channel subunit alpha-1C (Q13936 whole entry): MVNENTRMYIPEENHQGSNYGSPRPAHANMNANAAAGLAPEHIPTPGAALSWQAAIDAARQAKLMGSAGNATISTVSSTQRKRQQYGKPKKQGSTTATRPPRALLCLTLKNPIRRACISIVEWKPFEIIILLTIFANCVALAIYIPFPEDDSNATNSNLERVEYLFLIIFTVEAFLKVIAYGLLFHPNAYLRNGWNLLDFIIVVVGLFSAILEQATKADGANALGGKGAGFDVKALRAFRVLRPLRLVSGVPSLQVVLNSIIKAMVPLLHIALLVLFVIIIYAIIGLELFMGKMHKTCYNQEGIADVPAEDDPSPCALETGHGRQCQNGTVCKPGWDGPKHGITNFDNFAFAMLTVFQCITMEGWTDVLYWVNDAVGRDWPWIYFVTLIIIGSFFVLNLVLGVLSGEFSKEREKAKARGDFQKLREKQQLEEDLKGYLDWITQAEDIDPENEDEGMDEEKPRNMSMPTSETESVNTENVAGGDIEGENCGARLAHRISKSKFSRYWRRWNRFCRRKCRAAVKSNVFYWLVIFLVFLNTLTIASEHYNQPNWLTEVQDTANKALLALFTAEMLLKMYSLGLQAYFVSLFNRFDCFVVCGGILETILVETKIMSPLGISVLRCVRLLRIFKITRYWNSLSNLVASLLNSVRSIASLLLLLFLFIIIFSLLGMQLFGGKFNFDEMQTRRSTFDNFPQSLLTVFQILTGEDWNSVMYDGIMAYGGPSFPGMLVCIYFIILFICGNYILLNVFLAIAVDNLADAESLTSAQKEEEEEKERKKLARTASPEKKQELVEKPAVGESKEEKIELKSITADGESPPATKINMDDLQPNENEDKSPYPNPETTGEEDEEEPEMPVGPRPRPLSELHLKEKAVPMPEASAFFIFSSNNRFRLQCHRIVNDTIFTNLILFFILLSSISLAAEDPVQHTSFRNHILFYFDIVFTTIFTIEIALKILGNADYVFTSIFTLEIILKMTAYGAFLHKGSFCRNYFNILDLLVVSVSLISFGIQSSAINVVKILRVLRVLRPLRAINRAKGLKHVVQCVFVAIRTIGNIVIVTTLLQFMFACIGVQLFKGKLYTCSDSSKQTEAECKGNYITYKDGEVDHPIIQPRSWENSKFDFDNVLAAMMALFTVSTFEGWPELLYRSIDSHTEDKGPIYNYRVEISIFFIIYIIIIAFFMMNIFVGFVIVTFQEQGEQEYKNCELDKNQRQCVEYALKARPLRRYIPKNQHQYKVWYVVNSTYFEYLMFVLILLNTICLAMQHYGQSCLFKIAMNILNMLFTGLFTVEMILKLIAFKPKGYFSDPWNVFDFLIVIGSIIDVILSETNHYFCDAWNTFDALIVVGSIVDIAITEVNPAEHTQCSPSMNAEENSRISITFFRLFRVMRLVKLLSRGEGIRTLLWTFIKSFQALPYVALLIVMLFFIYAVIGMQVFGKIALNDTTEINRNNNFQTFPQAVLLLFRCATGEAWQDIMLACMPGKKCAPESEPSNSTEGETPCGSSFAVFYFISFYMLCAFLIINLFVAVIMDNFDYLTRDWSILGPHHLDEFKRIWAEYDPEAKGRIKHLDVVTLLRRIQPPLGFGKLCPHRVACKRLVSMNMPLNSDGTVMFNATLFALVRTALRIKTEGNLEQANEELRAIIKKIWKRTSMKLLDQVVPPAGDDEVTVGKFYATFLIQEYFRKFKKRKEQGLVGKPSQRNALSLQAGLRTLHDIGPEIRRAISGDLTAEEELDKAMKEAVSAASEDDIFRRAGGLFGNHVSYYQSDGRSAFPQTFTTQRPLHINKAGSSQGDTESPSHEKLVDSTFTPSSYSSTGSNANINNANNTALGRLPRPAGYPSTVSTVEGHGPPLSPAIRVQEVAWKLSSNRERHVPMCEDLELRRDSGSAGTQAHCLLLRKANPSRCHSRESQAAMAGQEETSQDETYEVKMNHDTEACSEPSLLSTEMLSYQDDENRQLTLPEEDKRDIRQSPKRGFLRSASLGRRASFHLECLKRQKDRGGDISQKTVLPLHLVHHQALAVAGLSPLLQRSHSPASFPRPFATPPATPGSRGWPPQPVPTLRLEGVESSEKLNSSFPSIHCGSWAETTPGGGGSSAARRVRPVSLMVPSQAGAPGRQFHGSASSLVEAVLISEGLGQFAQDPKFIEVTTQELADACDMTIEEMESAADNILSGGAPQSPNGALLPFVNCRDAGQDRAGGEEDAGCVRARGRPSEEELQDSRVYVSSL

[15] = target: T1, Free fatty acid receptor 3 (Homo sapiens); remark: listed apart in the source
[16] = target: T2, Free fatty acid receptor 3; experiment: as §1; type: functional, cell-based
[17] = target: T1, Free fatty acid receptor 3 (Homo sapiens); experiment: Negative allosteric modulation at human FFA3 receptor stably expressed in Flp-In T-Rex HEK293 cells cotransfected with eYFP assessed as effect on forskolin-induced cAMP production at 30 uM measured after 1 hr in presence of 3 uM propionate by fluorescence plate reader assay

Compound: Cc1ccccc1NC(=O)c1c(C)nc2c(c1-c1ccco1)C(=O)CCC2
pEC50 [1]: inactive
pEC50 [2]: inactive

Compound: CC1=C(C(=O)Nc2ccccc2C)C(CC(C)C)C(C(=O)c2ccccc2)=C(C)N1 (centres undefined)
pEC50 [1]: inactive
pEC50 [2]: inactive

Compound: CC1=C(C(=O)Nc2cc(Cl)ccc2Cl)C(CN)C2=C(CCCC2=O)N1 (centres undefined)
pEC50 [2]: inactive

EC50 [3]: 11.7 µM
EC50 [4]: 10.7 µM
Compound: CCC(=O)O [PROPIONIC ACID]

Compound: COC(=O)C1=C(C)NC2=C(C(=O)CCC2)C1CC(C)C (centres undefined)
pEC50 [2]: inactive

Compound: COC(=O)C1=C(C)NC(C)=C(C(=O)Nc2ccccc2C)C1CC(C)C (centres undefined)
pEC50 [2]: inactive

Compound: CC1=C(C(=O)Nc2cc(Cl)ccc2Cl)C(CC2CCNCC2)C2=C(CCCC2=O)N1 (centres undefined)
pEC50 [2]: inactive

Compound: CCN(CC)CCOCC1C(C(=O)Nc2cc(Cl)ccc2Cl)=C(C)NC2=C1C(=O)CCC2 (centres undefined)
pEC50 [2]: inactive

Activity [5]: Active
Stability [6]: Unstable
Activity [7]: inactive
remaining at 720 h [8]: 100%
Activity [9]: inactive
Activity [10]: inactive
remaining at 168 h [11]: 100%
Activity [12]: inactive
remaining at 168 h [13]: 100%
inhibition (INH) [14]: Not Active
Compound: CCCC1C(C(=O)Nc2cc(Cl)ccc2Cl)=C(C)NC2=C1C(=O)CCC2 (centres undefined)
Activity (DRG neuron): inactive

Compound: CC1=C(C(=O)Nc2cc(Cl)ccc2Cl)C(CNC(=O)OC(C)(C)C)C2=C(CCCC2=O)N1 (centres undefined)
pEC50 [2]: inactive

Compound: CC1=C(C(=O)c2ccccc2)C(CC(C)C)C2=C(CCCC2=O)N1 (centres undefined)
pEC50 [2]: inactive

Activity [7]: inactive
Activity [9]: inactive
Activity [10]: inactive
Activity [12]: inactive
inhibition (INH) [14]: Not Active
Compound: CC1=C(C(=O)Nc2cc(Cl)ccc2Cl)C(C2CCCC2)C2=C(CCCC2=O)N1 (centres undefined)

Compound: CC1=C(C(=O)Nc2ccccc2C)C(c2ccccc2Br)C2=C(CCCC2=O)N1 (centres undefined)
pEC50 [15]: inactive

Compound: Cc1ccccc1NC(=O)C1=C(c2ccccc2)NC2=C(C(=O)CCC2)C1c1ccco1 (centres undefined)
pEC50 [2]: inactive

Activity [7]: inactive
Activity [9]: inactive
Activity [10]: inactive
Activity [12]: inactive
inhibition (INH) [14]: Not Active
Compound: CC1=C(C(=O)Nc2cc(Cl)ccc2Cl)C(c2ccco2)C2=C(CCCC2=O)N1 (centres undefined)

Compound: CC1=C(C(=O)Nc2ccccc2C)C(c2ccco2)C2=C(CCCC2=O)N1 (centres undefined)
EC50 [16]: 0.537 µM
Activity [7]: inactive
Activity [9]: inactive
Activity [10]: inactive
Activity [12]: inactive
inhibition (INH) [14]: Not Active

Compound: CC1=C(C(=O)Nc2cc(Cl)ccc2Cl)C(CC2CCN(C(=O)OC(C)(C)C)CC2)C2=C(CCCC2=O)N1 (centres undefined)
Activity [17]: Active
pEC50 [2]: inactive
